Experiments:
[1] = melting temperature; fluorescence melt of hairpins on a sequencing array, two-state fit, raised by 9.35 °C to match UV melts; conditions: sodium 0.088 M
In short: (§1)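 To match UV melts, fitted temperatures were raised by 9.35 °C. These fits were bootstrapped two-state models that gave melting temperature and folding enthalpy, combined by inverse variance over four replicates. The input was normalised Cy3 fluorescence of library hairpins with annealed Cy3 and quencher oligos on a sequenced MiSeq flow cell, imaged in 50 mM Na-HEPES pH 8.0, 25 mM NaCl in 2.5 °C steps up to 60 °C.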

[2] = folding enthalpy; higher = less favourable; fluorescence melt of hairpins on a sequencing array, two-state fit; conditions: sodium 0.088 M
In short: as §1

Sequence	Tm [1] [°C]	folding enthalpy [2] [kcal/mol]
GCTTGGGGAAACCCAAAC (.(((((....))))).)	39.3	-14.5
GACAACGAAAGTTGGGTC ((((((....)))..)))	49.8	-15.7
GGGACTGGAAACAGTTCC ((.((((....)))).))	51.4	-36.1
GATGGGACGAAAGTCATC (((..(((....))))))	31.9	-15.4
CGTCCGGAAACGGAAACG ((((((....)))..)))	40.5	-20.9
GTGTACGAAAGTACCCAC ((((((....)))..)))	31.9	-10.3
GCCGACGAAAGTCGAGGC ((((((....)))..)))	59.5	-16.5
GTAAACGAAAGTTTCTAC ((((((....)))..)))	30.2	-12.3
GGCAGTGGAAACACCACC ((..(((....)))..))	29.5	-13.2
GCAACGCGAAAGCGAAGC ((..(((....)))..))	44.9	-12.9
AAACCGAAAGGTTT (((((....)))))	52.8	-20.7
GTTTGGCGAAAGCCCAAC (((.(((....))).)))	39.1	-19.1
GTTCGCGAAAGCGCCAAC ((((((....)))..)))	25.6	-8.24
GATCCAGGCCTGGATC ((((((....))))))	60	-54.9
GGCAGCCGAAAGGCCGCC (((.(((....))).)))	66.9	-22.3
GCGTTGCGAAAGCGAAGC ((.(.((....)).).))	54	-20.4
GAAGACGAAAGTCGCTTC ((((((....)))..)))	47.1	-22.6
GTTTGGGGAAACTCGAAC (((.(.(....).).)))	30.8	-17.6
GGCATCCGAAAGGACGCC (((.(((....))).)))	57.2	-48.8
GTTCGAGGAAACCCGAAC (((((.(....).)))))	47	-29.9
GTGGCCGAAAGGCCCCAC ((((((....)))..)))	38.1	-5.99
GGACTCGAAAGAGCCTCC ((((((....)))..)))	42.7	-16.9
GATCCTGCTGAGGATC ((((((....))))))	51.4	-52.2

Sequence	Tm [1] [°C]	folding enthalpy [2] [kcal/mol]
GATCGGAATACCGATC ((((((....))))))	56.6	-33.1
GCGATGGGAAACCATCAC (.(((((....))))).)	43.1	-15.9
TGCTAGAAATAGCA (((((....)))))	41.2	-14.6
GCGGGGCGAAAGCACGGC ((.(.((....)).).))	65.2	-15.7
GCTTCAACGAAAGTTAGC (((..(((....))))))	30.9	-18.7
GGCGGTCGAAAGACGCC (((.(((....))))))	67.3	-28.6
GCTCCCGAAAGGGCGAGC ((((((....)))..)))	47.9	-16.3
GCGTTCGAAAGAAGACGC ((((((....)))..)))	46.9	-31.8
GATCGTCGTAACGATC ((((((....))))))	57.1	-48.4
GGATACGAAAGTAAGTCC ((((((....)))..)))	22.2	-9.06
GGTGTACGAAAGTAACC (((.(((....))))))	47.8	-24.5
GATCCACTGGTGGATC ((((((....))))))	59.1	-39.4
GGTTGGGGAAACTCAGCC ((.((.(....).)).))	36.1	-30.7
GGGGTAGGAAACTACCCC (((((((....)))))))	67.2	-25.7
GTAACCGAAAGGTGGTAC ((((((....)))..)))	33.8	-12.3
GCAAGCGAAAGCTTTGC ((((((....))).)))	53.7	-21
AGCAAGAAATTGCT (((((....)))))	39.3	-16
GTGTTTCCGAAAGGACAC (((..(((....))))))	43.4	-23.4
GCGGAACGAAAGTTGCGC (((.(((....))).)))	67.9	-35.6
GATCCTAAGAGGATC ((((((...))))))	53.8	-29.6
GCTTCCGAAAGGAGCAGC ((((((....)))..)))	41.7	-15.2
GGAGTCGAAAGACAATCC ((((((....)))..)))	32.5	-15.4
GAGACGCCGAAAGGCCTC (((..(((....))))))	30.6	-8.48

— the array DNA melting data of Ke et al. (doi:10.1101/2024.01.08.574731)
